Data taken from publication PMC4824049 (Bioorganic & medicinal chemistry, 2015).
Entries after “also recorded” stand apart in the source; their conditions may differ.

How the values were obtained:
cathepsin L [1] = target: T1, cathepsin L (Homo sapiens, UniProt P07711); settings: cited from earlier work
HUVECs = assay: Cytotoxicity assay; format: cell-based, human; settings: normal primary cells
Summary of the method: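 Pooled-donor HUVECs were grown on collagen-1-coated flasks in M200 with gentamycin, amphotericin B and low-serum growth supplement at 37 °C and 5% CO2, used at passage 5 or lower. Cells were seeded at 9,000/well for 24 h, then given ten-fold serial dilutions of test compound for 48 h. Plates were TCA-fixed and stained with 0.4% SRB for 30 min. Absorbance was read at 540 nm, normalised to 630 nm. GI50 came from at least two replicates, averaged over at least three experiments.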

human liver cathepsin L = human liver cathepsin L (Homo sapiens, UniProt P07711); assay: Cathepsin L inhibition assay; format: biochemical; settings: tested up to 10,000 nM
Human liver Cathepsin B = Human liver Cathepsin B (Homo sapiens, UniProt P07858); assay: Cathepsin B inhibition assay; format: biochemical
Summary of the method: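 Human liver cathepsin B was pre-incubated with the test compound for 5 min at 37 °C, then Z-RR-AMC was added. Fluorescence (ex 355/em 460 nm) was read over 5 min at 37 °C. IC50 was fitted from triplicate experiments.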

[2] = test system: MDA-MB-231 breast cancer cells; assay: MDA-MB-231 cell migration assay; format: cell-based, human; settings: 25 μM
Summary of the method: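 MDA-MB-231 cells (DMEM, 10% FBS, gentamycin) were trypsinised at 80% confluence and counted. Each insert (8 µm pores, no Matrigel) received 50,000 cells in DMEM with 2% DMSO and test compound at 25 or 10 µM; the lower chamber held DMEM with 10% FBS as chemoattractant. E-64 served as positive control. After 24 h at 37 °C and 5% CO2, migrated cells were methanol-fixed and Diff-stained. Values were normalised to 2% DMSO vehicle, in triplicate.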

C3H mammary carcinoma = assay: Growth inhibition of C3H mammary carcinoma in CDF1 mice; format: in vivo; settings: 20 mg/kg i.p., 5 daily treatments
cathepsin L [3] = target: T1, cathepsin L; assay: Cathepsin L reaction progress curves / reversibility; format: biochemical; settings: separate experiments, Supplementary data
Summary of the method: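 No pre-incubation. Test compound at final 10, 5, 1, 0.5, 0.1, 0.01 and 0.005 µM was mixed with Z-FR-AMC (final 10 µM), and the reaction was started by adding cathepsin L in assay buffer. AMC fluorescence (ex 355/em 460 nm) was read every 30 s for 50 min.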

[4] = E/Z isomerization in solution followed by 1H NMR; format: physicochemical; settings: acetone, one week; isolated as Z isomer

T1 sequence (P07711 114-288 limits assumed): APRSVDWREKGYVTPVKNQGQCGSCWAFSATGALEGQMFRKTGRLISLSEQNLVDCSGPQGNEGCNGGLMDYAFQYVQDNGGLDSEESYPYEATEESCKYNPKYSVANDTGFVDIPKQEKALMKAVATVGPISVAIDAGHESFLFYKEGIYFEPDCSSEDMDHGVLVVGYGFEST
T1 sequence (P07711 292-333 limits assumed): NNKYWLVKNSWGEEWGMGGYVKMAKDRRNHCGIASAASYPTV
human liver cathepsin L, sequence (P07711 114-288 limits assumed): as the sequence (P07711 114-288 limits assumed) above
human liver cathepsin L, sequence (P07711 292-333 limits assumed): as the sequence (P07711 292-333 limits assumed) above

NC(=S)NN=C(c1cccc(O)c1)c1cccc(Br)c1 [X, (3-bromo-3′-hydroxybenzophenone) thiosemicarbazone]
kinetic analysis of cathepsin L inhibition (cathepsin L [1]): time-dependent and slowly reversible

NC(=S)N/N=C(\c1cccc(O)c1)c1cc(Br)cc(C(=O)c2cccc(O)c2)c1 [Compound 31, 1,3-Bis(3-hydroxybenzoyl)-5-bromobenzene thiosemicarbazone]
cytotoxicity toward HUVECs (in words) (HUVECs): very low cytotoxicity

NC(=S)N/N=C(\c1ccc(F)cc1)c1cccc(C(=O)c2ccc(F)cc2)c1 [Compound 8, 1,3-Bis(4-fluorobenzoyl)benzene thiosemicarbazone]
cytotoxicity toward HUVECs (in words) (HUVECs): low cytotoxicity; also recorded: very low cytotoxicity

CC(C)Oc1ccc(C(=O)c2cccc(/C(=N/NC(N)=S)c3ccc(OC(C)C)cc3)c2)cc1 [Compound 14, 1,3-Bis(4-isopropoxybenzoyl)benzene thiosemicarbazone]
activity against cathepsin L (in words) (human liver cathepsin L): inactive

NC(=S)N/N=C(\c1ccc(Br)cc1)c1cccc(/C(=N/NC(N)=S)c2ccc(Br)cc2)c1 [Compound 10, 1,3-Bis(4-bromobenzoyl)benzene bis-thiosemicarbazone]
activity against cathepsin L (in words) (human liver cathepsin L): no activity
activity against cathepsin B (in words) (Human liver Cathepsin B): inactive

NC(=S)N/N=C(\c1ccccc1)c1cccc(C(=O)c2ccccc2)c1 [Compound 1, 3-Benzoylbenzophenone thiosemicarbazone]
increase in inhibition of migration compared with positive control E-64 [2]: greater than 2 fold
tumor growth delay (in words) (C3H mammary carcinoma; C3H mammary carcinoma in CDF1 mice): showed efficacy in tumor growth delay; also recorded: modest, statistically relevant efficacy in tumor growth delay; also recorded: delayed growth in vivo
tolerability in mouse model (C3H mammary carcinoma; CDF1 mice bearing C3H mammary carcinoma): well-tolerated
reversibility of cathepsin L inhibition (cathepsin L [3]): slowly reversible
cytotoxicity toward HUVECs (in words) (HUVECs): low cytotoxicity; also recorded: very low cytotoxicity

NC(=S)N/N=C(\c1cc(Br)cc(C(=O)c2ccccc2F)c1)c1ccccc1F [Compound 32, 1,3-Bis(2-fluorobenzoyl)-5-bromobenzene thiosemicarbazone]
isomerization on standing in solution [4]: did not isomerize
reversibility of cathepsin L inhibition (cathepsin L [3]): slowly reversible
cytotoxicity toward HUVECs (in words) (HUVECs): low cytotoxicity; also recorded: very low cytotoxicity
